Columns and labels:
[1] = Octanol-water partition coefficient, log P of the compound; format: physicochemical
[2] = test system: Aspergillus niger; test: Antifungal activity against Aspergillus niger after 7 days by tube dilution method; format: functional
Method in brief: (§1)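 Tube dilution in Sabouraud dextrose broth, done in duplicate. DMSO test solution (10 µg/mL) is serially diluted to give 5, 2.5, 1.25, 0.625 and 0.312 µg/mL. Each tube gets 0.1 mL of spore/microbial suspension in saline, then is incubated at 25 °C for 7 d. MIC is read visually as the lowest concentration without turbidity, refined with intermediate concentrations. Fluconazole is the reference.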

[3] = test system: Candida albicans; test: Antifungal activity against Candida albicans after 48 hrs by tube dilution method; format: functional
Method in brief: as §1, with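 “5 down to” for “5, 2.5, 1.25, 0.625 and”, “yeast” for “spore/microbial”, “37” for “25”, “48 h.” for “7 d.”, “is” for “is read visually as”, “preventing” for “without”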

[4] = test system: Staphylococcus aureus; test: Antibacterial activity against Staphylococcus aureus after 24 hrs by tube dilution method; format: functional
Method in brief: (§2)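 Tube dilution in double strength nutrient broth-IP, done in duplicate. Test solution in DMSO (10 µg/mL) is serially diluted twofold into medium to give 5, 2.5, 1.25, 0.625 and 0.312 µg/mL. Each tube gets 0.1 mL of microbial suspension in saline, then is incubated at 37 °C for 24 h. MIC is the lowest concentration with no visible turbidity, refined by testing intermediate concentrations. Ciprofloxacin is the reference.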

[5] = test system: Bacillus subtilis; test: Antibacterial activity against Bacillus subtilis after 24 hrs by tube dilution method; format: functional; method in brief: as §2
[6] = test system: Escherichia coli; test: Antibacterial activity against Escherichia coli after 24 hrs by tube dilution method; format: functional; method in brief: as §2
[7] = test system: Pseudomonas aeruginosa; test: Antibacterial activity against Pseudomonas aeruginosa after 24 hrs by tube dilution method; format: functional; method in brief: as §2

Row | Compound | logP [1] | -logMIC [2] | -logMIC [3] | -logMIC [4] | -logMIC [5] | -logMIC [6] | -logMIC [7]
1 | O=[N+]([O-])c1ccc(S(=O)(=O)N2N=C3CCCCC3C2c2ccc(F)cc2)cc1 (stereo not drawn) | 4.9 | 2.76 | 2.65 | 2.7 | 2.76 | 2.76 | 2.81
2 | COc1ccc(C2C3CCCCC3=NN2S(C)(=O)=O)cc1 (stereo not drawn) | 2.9 | 2.53 | 2.59 | 2.31 | 2.53 | 2.39 | 2.49
3 | Fc1ccc(C2NN=C3CCCCC32)cc1 (stereo not drawn) | 4 | 2.24 | 2.16 | 2.04 | 2.24 | 2.24 | 2.24
4 | O=S(=O)(c1cccc2ccccc12)N1N=C2CCCCC2C1c1ccc(Cl)cc1 (stereo not drawn) | 6.4 | 2.67 | 2.73 | 2.53 | 2.67 | 2.63 | 2.67
5 | COc1ccc(C2C3CCCCC3=NN2S(=O)(=O)c2ccc([N+](=O)[O-])cc2)cc1 (stereo not drawn) | 4.5 | 2.66 | 2.77 | 2.66 | 2.62 | 2.66 | 2.72
6 | Clc1ccc(C2NN=C3CCCCC32)cc1 (stereo not drawn) | 4.4 | 2.27 | 2.27 | 2.07 | 2.07 | 2.19 | 2.19
7 | COc1ccc(C2NN=C3CCCCC32)cc1 (stereo not drawn) | 3.6 | 2.19 | 2.19 | 2.01 | 2.01 | 2.06 | 2.19
8 | COc1ccc(C2C3CCCCC3=NN2S(=O)(=O)c2ccc(C)cc2)cc1 (stereo not drawn) | 5.1 | 2.68 | 2.63 | 2.49 | 2.63 | 2.58 | 2.58
9 | COc1ccc(C2C3CCCCC3=NN2S(=O)(=O)c2ccccc2)cc1 (stereo not drawn) | 4.6 | 2.57 | 2.61 | 2.57 | 2.47 | 2.57 | 2.61
10 | O=S(=O)(c1ccc(Cl)cc1)N1N=C2CCCCC2C1c1ccc(Cl)cc1 (stereo not drawn) | 5.9 | 2.71 | 2.77 | 2.61 | 2.71 | 2.66 | 2.77
11 | COc1ccc(C2C3CCCCC3=NN2S(=O)(=O)c2cccc3ccccc23)cc1 (stereo not drawn) | 5.6 | 2.62 | 2.62 | 2.53 | 2.62 | 2.62 | 2.67
12 | Cc1ccc(S(=O)(=O)N2N=C3CCCCC3C2c2ccc(Cl)cc2)cc1 (stereo not drawn) | 5.8 | 2.64 | 2.59 | 2.49 | 2.64 | 2.59 | 2.64
13 | Cc1ccc(S(=O)(=O)N2N=C3CCCCC3C2c2ccc(F)cc2)cc1 (stereo not drawn) | 5.4 | 2.67 | 2.57 | 2.47 | 2.62 | 2.62 | 2.67
14 | O=C(O)c1cn(C2CC2)c2cc(N3CCNCC3)c(F)cc2c1=O [CIPROFLOXACIN] | – | – | – | 2.03 | 2.33 | 2.03 | 2.62
15 | COc1ccc(C2C3CCCCC3=NN2S(=O)(=O)c2ccc(Cl)cc2)cc1 (stereo not drawn) | 4.3 | 2.65 | 2.61 | 2.61 | 2.65 | 2.65 | 2.7
16 | CS(=O)(=O)N1N=C2CCCCC2C1c1ccc(Cl)cc1 (stereo not drawn) | 3.7 | 2.5 | 2.59 | 2.4 | 2.54 | 2.4 | 2.5
17 | O=S(=O)(c1ccccc1)N1N=C2CCCCC2C1c1ccc(F)cc1 (stereo not drawn) | 5 | 2.55 | 2.6 | 2.55 | 2.65 | 2.65 | 2.71
18 | O=S(=O)(c1cccc2ccccc12)N1N=C2CCCCC2C1c1ccc(F)cc1 (stereo not drawn) | 6 | 2.66 | 2.61 | 2.61 | 2.66 | 2.71 | 2.77
19 | CS(=O)(=O)N1N=C2CCCCC2C1c1ccc(F)cc1 (stereo not drawn) | 3.3 | 2.57 | 2.47 | 2.37 | 2.57 | 2.47 | 2.52
20 | OC(Cn1cncn1)(Cn1cncn1)c1ccc(F)cc1F [FLUCONAZOLE] | – | 3.16 | 3.16 | – | – | – | –
21 | O=S(=O)(c1ccccc1)N1N=C2CCCCC2C1c1ccc(Cl)cc1 (stereo not drawn) | 5.4 | 2.62 | 2.62 | 2.57 | 2.62 | 2.57 | 2.67
22 | O=[N+]([O-])c1ccc(S(=O)(=O)N2N=C3CCCCC3C2c2ccc(Cl)cc2)cc1 (stereo not drawn) | 5.3 | 2.82 | 2.82 | 2.67 | 2.72 | 2.67 | 2.78
23 | O=S(=O)(c1ccc(Cl)cc1)N1N=C2CCCCC2C1c1ccc(F)cc1 (stereo not drawn) | 5.1 | 2.64 | 2.59 | 2.64 | 2.69 | 2.75 | 2.79
